From PubChem
In the library only some 3% were active in any assay of this set; here they are far more common.
V-ATPase pH: yeast V-ATPase proton transport regulation by pHLuorin; S. cerevisiae, pHLuorin cytosolic pH fluorescence; response, % at 10 µM; actives 0.37% (n = 350,000); AID 504577; in the data active = response mostly above about 7.3%, no sharp cut-off; inactive = mostly below about 5.4%; also: actives read high
T cruzi inh: blocks replication of Trypanosoma cruzi | T. cruzi beta-gal in NIH3T3, luminescence, 90 h | inhibition, % (test concentration not listed) | actives 1.4% (n = 300,000) | AID 1885;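 active = mean inhibition across valid replicates above about 55%, limit read from the data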;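 also: signal also drops with host cell toxicity which is not excluded here; 0% = plate median of DMSO wells and 100% = zero luminescence signal; higher percent means less beta-gal luminescence so fewer parasites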
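Incubation – ≥90 h infection period, 3 h prior cell attachment · System – NIH/3T3 fibroblasts plus reporter T. cruzi · Doses – compound pinned at 50 nL/well, DMSO · Read-out basis – percent inhibition of parasite-derived β-gal signal · Signal – luminescent β-galactosidase signal after 60 min lysis · Also added – 5000 T. cruzi trypomastigotes/well · Medium – Low-serum DMEM with 2% FBS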
CendR NRP1 mod: NRP-1/CendR interaction modulation; FAM-RPARPAR peptide binding to NRP-1, fluorescence polarization; actives 0.85% (n = 360,000); inhibition, % at 25 µM;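 active = inhibition or corrected inhibition above about 18%, plus a signal ratio from 0.5 to 1.5, limit read from the data, passing the limit was not always enough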
Target sequence (O14786 whole entry, looked up): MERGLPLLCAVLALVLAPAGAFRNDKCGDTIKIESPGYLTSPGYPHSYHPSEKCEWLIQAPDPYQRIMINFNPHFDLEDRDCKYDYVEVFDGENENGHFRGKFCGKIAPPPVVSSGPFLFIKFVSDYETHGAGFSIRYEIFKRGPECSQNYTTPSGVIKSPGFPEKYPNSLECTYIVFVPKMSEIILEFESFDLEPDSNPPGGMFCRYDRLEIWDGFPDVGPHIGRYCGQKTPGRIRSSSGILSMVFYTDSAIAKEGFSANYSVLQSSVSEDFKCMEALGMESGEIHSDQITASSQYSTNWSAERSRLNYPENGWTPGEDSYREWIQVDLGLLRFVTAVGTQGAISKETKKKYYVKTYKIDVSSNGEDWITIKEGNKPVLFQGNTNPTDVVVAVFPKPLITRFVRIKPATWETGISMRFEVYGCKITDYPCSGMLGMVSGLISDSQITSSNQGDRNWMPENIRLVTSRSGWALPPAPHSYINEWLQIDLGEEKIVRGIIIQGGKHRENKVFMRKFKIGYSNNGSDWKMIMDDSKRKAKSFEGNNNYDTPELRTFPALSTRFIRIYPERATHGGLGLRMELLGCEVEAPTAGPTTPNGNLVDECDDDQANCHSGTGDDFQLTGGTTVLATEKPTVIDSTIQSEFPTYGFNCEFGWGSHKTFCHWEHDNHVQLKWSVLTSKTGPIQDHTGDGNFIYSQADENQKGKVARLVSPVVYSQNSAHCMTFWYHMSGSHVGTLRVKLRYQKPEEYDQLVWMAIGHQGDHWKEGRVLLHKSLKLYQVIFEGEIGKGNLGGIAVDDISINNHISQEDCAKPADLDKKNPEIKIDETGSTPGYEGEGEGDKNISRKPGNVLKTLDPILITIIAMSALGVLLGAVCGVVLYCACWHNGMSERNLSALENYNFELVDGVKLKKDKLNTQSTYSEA
AI-2 QS modul: Vibrio harveyi AI-2 quorum sensing modulation; AID 2094; actives 0.4% (n = 300,000); Vibrio harveyi JMH597 AI-2 luminescence/OD600 ratio, 9 h; stronger effect = lower value; strain lacks LuxN and CqsS sensors; 0 = neutral-control median; activity change, % at 7.5 µM; in the data active = activity change below about -75%, passing the limit was not always enough;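 also: luminescence divided by OD600 gain over 9 h not by final OD600 alone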
Yeast superoxide: caloric restriction mimetics inhibiting age-related superoxide in yeast; S. cerevisiae aged cells, superoxide DHE fluorescence; stronger effect = lower value; superoxide response (% of plate mean), % at 10 µM; actives 0.18% (n = 330,000); AID 2690;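 active = superoxide response under a set limit, about three screen SD below normal, cut at about 65% in these data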;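 also: yeast aged for seven days with compound at 30 °C before DHE staining; 100% = average MFI of all compound-treated wells on the plate with controls excluded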
HIF activator: HIF pathway transcriptional activation; U2OS HRE-luciferase reporter, luminescence; normalized: DMSO 0%, desferrioxamine 100%; AID 1910; activation, % at 7.5 µM (by protocol); actives 0.32% (n = 300,000);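 active = mean activation of at least 10% of the iron chelator positive control signal, with at least half of replicates also reaching 10%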
* = called active by the depositor.

CCn1cc(S(=O)(=O)CC(=O)Nc2ccc(OC)cc2)c2ccccc21 was read as V-ATPase pH 16*, T cruzi inh -6, CendR NRP1 mod -4, AI-2 QS modul 19, Yeast superoxide 116 and HIF activator 0.
Screening O=C(Cc1ccccc1)NC(NCCc1ccccc1)C(Cl)(Cl)Cl (stereo unspecified) returned V-ATPase pH 1, T cruzi inh 5, CendR NRP1 mod 22*, AI-2 QS modul 19, Yeast superoxide 96 and HIF activator 0.
Screening CC(=O)NCCNC(=O)c1ccc(Sc2ccccc2)c([N+](=O)[O-])c1 returned V-ATPase pH 4, T cruzi inh 2, CendR NRP1 mod -3, AI-2 QS modul 16, Yeast superoxide 104 and HIF activator -1.
For COc1ccc(Cn2cc(C(=O)O)c(=O)c3ccccc32)cc1 the results were V-ATPase pH -1, T cruzi inh 22, CendR NRP1 mod 7, AI-2 QS modul 3, Yeast superoxide 89 and HIF activator 0.
`CCC(C)c1ccc(NC(=O)COC(=O)CCNC(=O)c2ccco2)cc1` (stereo unspecified) gave V-ATPase pH 0, CendR NRP1 mod 3 and Yeast superoxide 102.
C=C(C)C1CC=C(CN2CCN(Cc3ccccc3)CC2)CC1 (stereo unspecified) was read as V-ATPase pH 0, T cruzi inh 57*, CendR NRP1 mod 1, AI-2 QS modul 1, Yeast superoxide 90 and HIF activator 2.
`O=C1CCC(C(=O)N(c2ccccc2)C2(C(=O)NC3CCCCC3)CCCCC2)N1` (stereo unspecified) gave V-ATPase pH 2, CendR NRP1 mod -2 and Yeast superoxide 104.
CCOC(=O)N1CCN(C(=O)c2cc(S(=O)(=O)N3CCc4ccccc43)ccc2OC)CC1 was read as V-ATPase pH 0, T cruzi inh 17, CendR NRP1 mod -11, AI-2 QS modul 1, Yeast superoxide 97 and HIF activator -1.
Cc1ccc(NC(=O)COc2ccc(CCO)cc2-n2nc3ccccc3n2)cc1C was read as V-ATPase pH 0, T cruzi inh 57*, CendR NRP1 mod -8, AI-2 QS modul -9, Yeast superoxide 98 and HIF activator 0.
For C/C(=N\NC(=O)COc1ccccc1-c1ccccc1)c1ccccn1 the results were V-ATPase pH -2, T cruzi inh 71*, CendR NRP1 mod -2, AI-2 QS modul -4, Yeast superoxide 90 and HIF activator 7.
For Cc1ccc(NC(=S)N2CCN(CCN3C(=O)c4cccc5cccc(c45)C3=O)CC2)cc1 the results were V-ATPase pH -5, T cruzi inh 74*, CendR NRP1 mod 6, AI-2 QS modul 11, Yeast superoxide 107 and HIF activator 0.
CS(=O)(=O)c1nc(-c2cccs2)cc(C(F)(F)F)n1 was read as T cruzi inh 77*, AI-2 QS modul -89*, Yeast superoxide 81 and HIF activator -6.
`O=C(Nn1c(-c2ccc(Br)cc2)nc2ccccc2c1=O)c1cccnc1` gave V-ATPase pH -1, T cruzi inh -7, CendR NRP1 mod 12, AI-2 QS modul 12, Yeast superoxide 85 and HIF activator 0.
For O=C(COC(=O)CC1CC2CCC1C2)NCc1ccc(F)cc1 (stereo unspecified) the results were V-ATPase pH 1, CendR NRP1 mod 17 and Yeast superoxide 72.
For Cc1ccc(C2=NS(=O)(=O)N(C)C(C(=O)NC3CCCC3)=C2)cc1 the results were V-ATPase pH 2, T cruzi inh 1, CendR NRP1 mod -3, AI-2 QS modul 23, Yeast superoxide 85 and HIF activator 31*.
For OC(CCc1ccncc1)COc1ccccc1 (stereo unspecified) the results were V-ATPase pH 2, T cruzi inh -35, CendR NRP1 mod 20*, AI-2 QS modul -2, Yeast superoxide 91 and HIF activator -1.
`COc1ccc(N(C(=O)c2cccnc2)S(=O)(=O)c2cccc([N+](=O)[O-])c2)cc1` gave V-ATPase pH -2, T cruzi inh 6, CendR NRP1 mod 0, AI-2 QS modul 0, Yeast superoxide 123 and HIF activator 0.
